# Measured values taken from ChEMBL document CHEMBL1123632, “Cardiotonic agents. 7. Inhibition of separated forms of cyclic nucleotide phosphodiesterase from guinea pig cardiac muscle by 4,5-dihydro-6-[4-(1H-imidazol-1-yl)phenyl]-3(2H)-pyridazinones and related compounds. Structure-activity relationships and correlation with in vivo positive inotropic …” (J Med Chem, 1987).
# Key:
# [1] = target: T1, cGMP-dependent 3',5'-cyclic phosphodiesterase (Homo sapiens, UniProt O00408); assay: Inhibition of cGMP PDE II enzyme in guinea pig at 1E-5M concentration; settings: Cavia porcellus; target entry is the homologue from another species
# T1 sequence (O00408 whole entry): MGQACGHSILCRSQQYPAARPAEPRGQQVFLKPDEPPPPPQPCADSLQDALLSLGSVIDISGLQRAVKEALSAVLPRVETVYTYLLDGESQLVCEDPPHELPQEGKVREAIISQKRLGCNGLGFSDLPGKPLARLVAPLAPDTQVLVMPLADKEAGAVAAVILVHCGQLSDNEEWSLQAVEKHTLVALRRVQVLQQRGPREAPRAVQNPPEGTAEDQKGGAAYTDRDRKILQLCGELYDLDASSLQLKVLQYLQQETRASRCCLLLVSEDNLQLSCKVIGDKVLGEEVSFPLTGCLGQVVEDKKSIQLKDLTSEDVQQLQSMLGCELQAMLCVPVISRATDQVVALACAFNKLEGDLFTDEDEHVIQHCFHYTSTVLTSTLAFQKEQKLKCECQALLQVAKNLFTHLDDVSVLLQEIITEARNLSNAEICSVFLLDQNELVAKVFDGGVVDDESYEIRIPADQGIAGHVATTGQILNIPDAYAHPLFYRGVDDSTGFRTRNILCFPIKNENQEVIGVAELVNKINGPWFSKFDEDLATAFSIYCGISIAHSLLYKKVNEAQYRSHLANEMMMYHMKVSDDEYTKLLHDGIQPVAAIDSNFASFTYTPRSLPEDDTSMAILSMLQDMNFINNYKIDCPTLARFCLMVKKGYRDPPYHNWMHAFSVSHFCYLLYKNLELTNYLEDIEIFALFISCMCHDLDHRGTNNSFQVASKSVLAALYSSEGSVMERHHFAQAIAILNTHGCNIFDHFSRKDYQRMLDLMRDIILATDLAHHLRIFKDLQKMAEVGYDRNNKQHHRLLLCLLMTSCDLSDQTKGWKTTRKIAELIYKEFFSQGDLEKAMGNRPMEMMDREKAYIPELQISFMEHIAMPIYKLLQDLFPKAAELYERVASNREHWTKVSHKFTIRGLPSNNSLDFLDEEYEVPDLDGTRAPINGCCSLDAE
# [2] = target: T2, Phosphodiesterase 1 (Homo sapiens, UniProt P54750+Q01064+Q14123); assay: Inhibition of cAMP PDE I enzyme in guinea pig at 1E-5M concentration; format: protein assay; settings: Cavia porcellus; target entry is the homologue from another species
# [3] = target: T2, Phosphodiesterase 1; assay: Inhibition of cGMP PDE I enzyme in guinea pig at 1E-5M concentration; format: protein assay; settings: Cavia porcellus; target entry is the homologue from another species
# [4] = target: T1, cGMP-dependent 3',5'-cyclic phosphodiesterase; assay: Inhibition of cAMP PDE II enzyme in guinea pig at 1E-5M concentration; settings: Cavia porcellus; target entry is the homologue from another species
# [5] = target: T3, Phosphodiesterase 3 (Homo sapiens, UniProt Q14432+Q13370); assay: Inhibition of cAMP PDE III enzyme in guinea pig at 1E-5M concentration; format: protein assay; settings: Cavia porcellus; target entry is the homologue from another species
# [6] = organism: Canis familiaris; assay: Effective dose required to increase myocardial contractility in dog.; format: functional; settings: Canis lupus familiaris, Myocardium
# How it was run: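 Anesthetized mongrel dogs (either sex): pentobarbital 35 mg/kg iv, then 5 mg kg⁻¹ h⁻¹ infusion. After 30-min control, compound in saline or dilute HCl/NaOH diluted with saline given iv over 1 min, cumulative half-log doses (typically four to six), 10–30 min apart.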
# [7] = target: T1, cGMP-dependent 3',5'-cyclic phosphodiesterase; assay: Inhibition of cGMP PDE II enzyme in guinea pig at 1E-4M concentration; settings: Cavia porcellus; target entry is the homologue from another species
# [8] = target: T1, cGMP-dependent 3',5'-cyclic phosphodiesterase; assay: Inhibitory concentration against cGMP PDE II enzyme in guinea pig; design: species or system Cavia porcellus; settings: target entry is the homologue from another species
# [9] = target: T3, Phosphodiesterase 3; assay: Inhibitory concentration against cAMP PDE III enzyme in guinea pig; format: protein assay, Cavia porcellus; settings: target entry is the homologue from another species
# [10] = target: T3, Phosphodiesterase 3; assay: Inhibition of cAMP PDE III enzyme in guinea pig at 1E-4M concentration.; format: protein assay; settings: Cavia porcellus; target entry is the homologue from another species
# [11] = target: T2, Phosphodiesterase 1; assay: Inhibition of cAMP PDE I enzyme in guinea pig at 1E-4M concentration.; format: protein assay; settings: Cavia porcellus; target entry is the homologue from another species
# [12] = target: T2, Phosphodiesterase 1; assay: Inhibition of cGMP PDE I enzyme in guinea pig at 1E-4M concentration; format: protein assay; settings: Cavia porcellus; target entry is the homologue from another species
# [13] = target: T1, cGMP-dependent 3',5'-cyclic phosphodiesterase; assay: Inhibitory concentration against cAMP PDE II enzyme in guinea pig; design: species or system Cavia porcellus; settings: target entry is the homologue from another species
# [14] = Ratio of IC50 values for PDE III and PDE I.
# [15] = Ratio of IC50 values for PDE III and PDE II.
# [16] = target: PDE I (Cavia porcellus); assay: Inhibitory concentration against cAMP PDE I enzyme in guinea pig
# [17] = target: PDE I (Cavia porcellus); assay: Inhibitory concentration against cGMP PDE I enzyme in guinea pig
# [18] = test system: PDE II (Cavia porcellus); assay: Inhibition of cAMP PDE II enzyme in guinea pig at 1E-4M concentration.
SMILES,inhibition [1] [%],inhibition [2] [%],inhibition [3] [%],inhibition [4] [%],inhibition [5] [%],inhibition [7] [%],IC50 [8] [µM],IC50 [9] [µM],inhibition [10] [%],inhibition [11] [%],inhibition [12] [%],IC50 [13] [µM],Ratio [14],Ratio [15],IC50 [16] [µM],IC50 [17] [µM],inhibition [18] [%],ED50 [6] [mg/kg]
O=C1CCC(c2ccc(-n3cccn3)cc2)=NN1,27,12,15,27,,,,,,,,,,,,,,
Cc1[nH]c(=O)c(C#N)cc1-c1ccncc1 [MILRINONE],,,,,,,,,,,,,,,,,,0.037
O=C1CCC(c2ccc(-n3cnnc3)cc2)=NN1,21,29,20,25,70,,,,,,,,,,,,,
O=C1CCC(c2cccc(-n3ccnc3)c2)=NN1,10,6,3,10,28,28,340,40,65,9,8,330,43,121,930,> 1000,21,0.3
O=C1CCC(c2ccc(-n3cnc4ccccc43)cc2)=NN1,24,9,9,24,66,70,34,1.2,88,25,36,42,4.3,28.5,280,220,67,0.1
O=C1CCC(c2ccc(-c3nn[nH]n3)cc2)=NN1,29,21,20,37,86,,,,,,,,,,,,,
CSc1nccn1-c1ccc(C2=NNC(=O)CC2)cc1,12,7,13,10,57,,,,,,,,,,,,,
O=C1CCC(c2ccc(NC3=NCCS3)cc2)=NN1,33,18,20,31,58,,,,,,,,,,,,,
Oc1ccc(-c2ccc(-n3cnc4c3CCCC4)cc2)nn1,,30,27,,,,,,,52,56,,,,,,,
Oc1ccc(-c2ccc(-c3ncc[nH]3)cc2)nn1,7,8,10,10,51,41,180,12,69,18,23,190,,,,,,0.017
O=C1CCC(c2ccc(-n3cnc4c3CCCC4)cc2)=NN1,22,8,7,20,60,69,39,1.1,87,38,37,49,,,,,,0.064
O=C1CCC(c2ccc(-n3cccc3)cc2)=NN1,21,0,13,20,68,,,,,,,,,,,,,
Cc1csc(Nc2ccc(C3=NNC(=O)CC3)cc2)n1,23,7,2,23,58,,,,,,,,,,,,,
CCc1nc(C)cn1-c1ccc(C2=NNC(=O)CC2)cc1,9,9,7,14,59,44,92,3.5,76,51,53,170,,,,,,0.1
O=C1CCC(c2ccc(NC3=NCCN3)cc2)=NN1,16,33,33,28,58,,,,,,,,,,,,,
CCc1nc(C)c(Br)n1-c1ccc(-c2ccc(O)nn2)cc1,,20,,,,,,,,64,,,,,,,,
O=C1CCC(c2ccc(-n3cnc(CO)c3)cc2)=NN1,5,1,,6,59,23,350,4.1,68,9,9,480,,,,,,0.034
CC1CC(=O)NN=C1c1ccc(-n2cnc3c2CCCC3)cc1 (stereo unspecified) [TETRAHYDROBENXIMIDAZOLE],21,13,17,21,64,68,43,0.15,90,57,54,46,2,3.2,75,85,65,0.025
O=C1CCC(c2ccc(NC3=NCCO3)cc2)=NN1,4,3,6,9,54,31,,,68,26,12,,,,,,36,

# More lines, main results first:
inhibition [1] [%],inhibition [2] [%],inhibition [3] [%],inhibition [4] [%],inhibition [5] [%],inhibition [7] [%],IC50 [8] [µM],IC50 [9] [µM],inhibition [10] [%],inhibition [11] [%],inhibition [12] [%],IC50 [13] [µM],Ratio [14],Ratio [15],IC50 [16] [µM],IC50 [17] [µM],inhibition [18] [%],SMILES,ED50 [6] [mg/kg]
12,1,9,16,20,,,,,,,,,,,,,Cn1nc(-c2ccc(-n3ccnc3)cc2)ccc1=O,
8,1,2,14,8,44,130,220,34,22,16,150,,,,,,O=C1NN=C(c2ccc(-n3ccnc3)cc2)C2CCCCC12 (stereo unspecified),1
11,1,5,23,16,,,,,,,,,,,,,CC(=O)OCCN1N=C(c2ccc(-n3ccnc3)cc2)CCC1=O,
13,1,1,5,18,40,71,74,54,2,8,100,,740,> 1000,> 1000,35,CCC1CC(=O)NN=C1c1ccc(-n2ccnc2)cc1 (stereo unspecified),1
1,1,3,5,13,32,280,110,47,22,26,370,,297,> 1000,> 1000,33,CN1N=C(c2ccc(-n3ccnc3)cc2)CCC1=O,1
6,2,5,17,47,,,,,,,,,,,,,CC1(C)CC(=O)NN=C1c1ccc(-n2ccnc2)cc1,
12,6,4,20,21,,,,,,,,,,,,,NNC(=O)c1cc(-c2ccc(-n3ccnc3)cc2)nnc1O,
,,,,,,170,,,,,210,,,,,,Cc1cc(=O)[nH]nc1-c1ccc(-n2ccnc2)cc1,
8,0,4,4,26,39,,50,64,24,14,,,,,,,Cc1cc(O)nnc1-c1ccc(-n2ccnc2)cc1,1.1
15,11,16,18,24,,,,,,,,,,,,,NC(=O)c1cc(-c2ccc(-n3ccnc3)cc2)nnc1O,
13,7,2,22,27,,,,,,,,,,,,,CC1(C)CC(c2ccc(-n3ccnc3)cc2)=NNC1=O,
18,1,13,22,47,70,,,79,39,33,,,,,,70,O=C1CCC(c2ccc(-n3ccnc3)cc2)=NN1Cc1ccccc1,
